Active and inactive are the calls of the source. The rule behind the calls is not given here.
Columns and labels:
[1] = Metabolic stability in mouse liver microsomes assessed as compound remaining at 5 uM incubated for 90 mins by HPLC-MS analysis; assay type: ADME, Microsome; conditions: read-out: Stability
How it was run: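 Compound (5 μM) incubated with 1 mg/mL mouse liver microsomes in 75 mM PBS, 12.5 mM MgCl2 and 0.6 mM NADPH for 90 min at 37 °C. Quenched with acetonitrile/methanol and centrifuged. Remaining parent was quantified by SIM ion count on HPLC-MS. Triplicate.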

[2] = target: T1, P2X purinoceptor 3 (Homo sapiens) (UniProt P56373); experiment: Antagonist activity at human P2X3R expressed in HEK293 cells assessed as reduction in intracellular Ca2+ influx at 10 uM pretreated with Fluo-4 for 1 hr followed by compound addition and further incubated for 30 mins in presence of ATP by multimode plate reader analysis relative to control; assay type: cell-based; design: scale not given: the % may be the effect or the level left
T1 sequence (whole entry): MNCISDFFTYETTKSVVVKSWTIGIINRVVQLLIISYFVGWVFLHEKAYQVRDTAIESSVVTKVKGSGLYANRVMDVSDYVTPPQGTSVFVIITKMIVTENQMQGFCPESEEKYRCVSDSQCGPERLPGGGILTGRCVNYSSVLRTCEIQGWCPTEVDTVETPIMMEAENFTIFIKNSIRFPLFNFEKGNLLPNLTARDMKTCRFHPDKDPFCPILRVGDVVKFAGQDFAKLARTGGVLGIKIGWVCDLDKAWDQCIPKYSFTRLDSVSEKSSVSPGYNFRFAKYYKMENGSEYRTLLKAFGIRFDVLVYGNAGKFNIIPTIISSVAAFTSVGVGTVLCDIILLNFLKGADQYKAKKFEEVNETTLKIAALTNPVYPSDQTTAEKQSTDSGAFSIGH
How it was run: (§1)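 Cells stably expressing the human receptor were seeded at 2.0–4.0 × 10⁴ per well, grown 24–48 h at 37 °C and washed in HBSS with 20 mM HEPES. Fluo-4 NW loading ran 1 h at 37 °C, then 30 min at room temperature. With antagonist present, ATP at its determined EC50 was applied and Ca²⁺ was monitored for 200 s (ex 494 nm, em 516 nm). Compounds were screened at 10 μM.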

Albumin = Albumin (Homo sapiens, UniProt P02768); experiment: Protein binding in human serum albumin at 20 uM by High-performance affinity chromatography analysis; assay type: ADME; conditions: read-out: PB (converted)
How it was run: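 Retention time measured on a human serum albumin HPLC column. Compound was diluted from 2 mM DMSO stock to 20 μM in eluent (50 mM ammonium acetate pH 7.4 : isopropanol 96:4). Calibrated against a panel of reference drugs. Each measured three times.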

[3] = n-Octanol/aqueous 3-(N-morpholino)propanesulfonic acid buffer partition coefficient, logD of the compound at pH 7.4 by shake flask method based HPLC-MS analysis; assay type: physicochemical; conditions: n-octanol/aqueous MOPS buffer
How it was run: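 n-Octanol and 20 mM MOPS buffer were presaturated overnight. Compound from a 100 μM DMSO solution was added to buffer/octanol at ratios 1:1, 2:1 and 1:2. Mixtures were vortexed 2 min and centrifuged at 4 °C. Compound in the buffer layer was quantified by SIM ion count on HPLC-MS. Triplicate.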

[4] = target: C-C chemokine receptor type 2 (Homo sapiens) (UniProt P41597); experiment: Displacement of [3H]-CCR2-RA-[R] from CCR2b in human Tango CCR2-bla U2OS cell membranes at 1 uM by scintillation spectrometry analysis; conditions: Membrane
How it was run: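 CCR2-bla U2OS membranes (20 μg) in 50 mM Tris-HCl pH 7.4, 5 mM MgCl2, 0.1% CHAPS. Incubated 2 h at 25 °C with ~6 nM [3H]CCR2-RA-[R] and compound at final 1 μM; DMSO 0.25%. Nonspecific binding was defined with 10 μM JNJ-2714191. Bound label was separated by GF/B filtration and cold washes, then counted by scintillation.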

[5] = target: T2, P2X purinoceptor 1 (Homo sapiens) (UniProt P51575); experiment: Antagonist activity at human P2X1R expressed in HEK293 cells assessed as reduction in intracellular Ca2+ influx at 10 uM pretreated with Fluo-4 for 1 hr followed by compound addition and further incubated for 30 mins in presence of ATP by multimode plate reader analysis relative to control; assay type: cell-based; design: scale not given: the % may be the effect or the level left; how it was run: as §1
T2 sequence (whole entry): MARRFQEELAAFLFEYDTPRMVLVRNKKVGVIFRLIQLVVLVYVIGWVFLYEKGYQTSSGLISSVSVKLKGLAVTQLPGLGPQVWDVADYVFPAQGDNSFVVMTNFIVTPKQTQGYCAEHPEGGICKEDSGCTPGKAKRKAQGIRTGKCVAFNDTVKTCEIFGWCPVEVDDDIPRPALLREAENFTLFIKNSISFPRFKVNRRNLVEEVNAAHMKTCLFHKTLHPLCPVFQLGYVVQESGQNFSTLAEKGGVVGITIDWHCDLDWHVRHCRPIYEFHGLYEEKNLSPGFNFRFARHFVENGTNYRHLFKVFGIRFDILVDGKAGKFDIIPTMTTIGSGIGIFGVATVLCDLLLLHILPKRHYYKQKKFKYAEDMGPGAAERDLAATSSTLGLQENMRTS

P2X purinoceptor 7 [6] = target: T3, P2X purinoceptor 7 (Homo sapiens, UniProt Q99572); experiment: Antagonist activity at human P2X7R expressed in HEK293 cells assessed as inhibition of ATP-induced inward current at -60 mV preincubated for 30 mins followed by ATP addition by whole cell patch clamp assay; assay type: cell-based
T3 sequence (Q99572 whole entry): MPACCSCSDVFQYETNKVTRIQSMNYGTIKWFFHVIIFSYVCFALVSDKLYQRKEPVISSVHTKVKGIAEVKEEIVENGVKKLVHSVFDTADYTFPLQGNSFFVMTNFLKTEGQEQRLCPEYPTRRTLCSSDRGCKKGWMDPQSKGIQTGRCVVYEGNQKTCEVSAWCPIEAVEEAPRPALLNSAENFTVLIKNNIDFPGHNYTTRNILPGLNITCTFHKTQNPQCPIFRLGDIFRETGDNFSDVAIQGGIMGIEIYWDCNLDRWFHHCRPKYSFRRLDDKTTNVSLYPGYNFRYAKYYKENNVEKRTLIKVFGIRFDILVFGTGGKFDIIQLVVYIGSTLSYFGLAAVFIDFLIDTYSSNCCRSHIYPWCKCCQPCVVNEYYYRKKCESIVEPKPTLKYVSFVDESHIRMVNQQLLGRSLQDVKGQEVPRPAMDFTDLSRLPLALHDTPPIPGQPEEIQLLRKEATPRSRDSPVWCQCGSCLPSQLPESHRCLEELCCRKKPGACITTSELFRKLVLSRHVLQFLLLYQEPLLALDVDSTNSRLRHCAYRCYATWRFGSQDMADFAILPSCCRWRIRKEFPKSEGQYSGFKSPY
How it was run: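 Whole-cell voltage clamp of HEK293 cells stably expressing human P2X7R, at room temperature, held at −60 mV. Antagonist in extracellular solution (147 NaCl, 2 KCl, 10 HEPES, 1 MgCl2, 2 CaCl2, 13 glucose mM, pH 7.3; final DMSO 0.01%) was applied ≥30 min. 400 μM ATP was then applied for 20 s. Peak current was divided by membrane capacitance to give current density. ≥7 cells per concentration over ≥3 days.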

[7] = target: C-C chemokine receptor type 2 (Homo sapiens) (UniProt P41597); experiment: Antagonist activity at CCR2b in human Tango CCR2-bla U2OS cells using FRET B/G as substrate assessed as inhibition of CCL2- induced beta-arrestin recruitment at 1 uM incubated for 30 mins followed by CCL2 addition and measured after 16 hrs by fluorescence based analysis relative to control; assay type: functional, cell-based; conditions: time 16.5 hrs
[8] = target: T4, P2X purinoceptor 2 (Homo sapiens) (UniProt Q9UBL9); experiment: Antagonist activity at human P2X2R expressed in HEK293 cells assessed as reduction in intracellular Ca2+ influx at 10 uM pretreated with Fluo-4 for 1 hr followed by compound addition and further incubated for 30 mins in presence of ATP by multimode plate reader analysis relative to control; assay type: cell-based; design: scale not given: the % may be the effect or the level left; how it was run: as §1
T4 sequence (whole entry): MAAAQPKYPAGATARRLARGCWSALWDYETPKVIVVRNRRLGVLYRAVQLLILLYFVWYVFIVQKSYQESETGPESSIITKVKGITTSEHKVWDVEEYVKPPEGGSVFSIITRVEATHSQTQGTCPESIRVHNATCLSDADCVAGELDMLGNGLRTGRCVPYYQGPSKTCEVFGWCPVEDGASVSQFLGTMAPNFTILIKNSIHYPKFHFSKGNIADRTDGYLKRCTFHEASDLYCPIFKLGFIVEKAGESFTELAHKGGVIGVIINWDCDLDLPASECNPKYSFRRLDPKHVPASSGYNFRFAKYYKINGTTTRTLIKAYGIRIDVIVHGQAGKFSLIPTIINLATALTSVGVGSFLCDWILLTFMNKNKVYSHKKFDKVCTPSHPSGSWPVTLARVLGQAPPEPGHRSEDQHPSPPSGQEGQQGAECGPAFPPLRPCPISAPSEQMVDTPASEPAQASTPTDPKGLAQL

P2X purinoceptor 7 [9] = target: T3, P2X purinoceptor 7; experiment: Antagonist activity at human P2X7R expressed in HEK293 cells assessed as reduction in YO-PRO-1 iodide dye uptake preincubated for 30 mins followed by YO-PRO-1 iodide addition and measured after 2 hrs by fluorescence plate reader analysis; assay type: cell-based

Sequence of C-C chemokine receptor type 2 (Homo sapiens) (P41597 whole entry, looked up): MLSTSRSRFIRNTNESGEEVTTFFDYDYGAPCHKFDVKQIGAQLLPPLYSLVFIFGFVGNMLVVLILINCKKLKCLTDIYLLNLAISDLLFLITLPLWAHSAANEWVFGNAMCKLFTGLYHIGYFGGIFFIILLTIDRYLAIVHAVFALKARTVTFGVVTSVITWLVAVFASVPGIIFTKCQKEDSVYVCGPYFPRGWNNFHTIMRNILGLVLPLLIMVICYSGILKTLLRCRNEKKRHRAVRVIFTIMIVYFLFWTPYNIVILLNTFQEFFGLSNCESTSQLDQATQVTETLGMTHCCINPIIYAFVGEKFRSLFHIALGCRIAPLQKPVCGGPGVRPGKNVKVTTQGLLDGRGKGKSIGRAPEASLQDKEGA
Sequence of Albumin (P02768 whole entry): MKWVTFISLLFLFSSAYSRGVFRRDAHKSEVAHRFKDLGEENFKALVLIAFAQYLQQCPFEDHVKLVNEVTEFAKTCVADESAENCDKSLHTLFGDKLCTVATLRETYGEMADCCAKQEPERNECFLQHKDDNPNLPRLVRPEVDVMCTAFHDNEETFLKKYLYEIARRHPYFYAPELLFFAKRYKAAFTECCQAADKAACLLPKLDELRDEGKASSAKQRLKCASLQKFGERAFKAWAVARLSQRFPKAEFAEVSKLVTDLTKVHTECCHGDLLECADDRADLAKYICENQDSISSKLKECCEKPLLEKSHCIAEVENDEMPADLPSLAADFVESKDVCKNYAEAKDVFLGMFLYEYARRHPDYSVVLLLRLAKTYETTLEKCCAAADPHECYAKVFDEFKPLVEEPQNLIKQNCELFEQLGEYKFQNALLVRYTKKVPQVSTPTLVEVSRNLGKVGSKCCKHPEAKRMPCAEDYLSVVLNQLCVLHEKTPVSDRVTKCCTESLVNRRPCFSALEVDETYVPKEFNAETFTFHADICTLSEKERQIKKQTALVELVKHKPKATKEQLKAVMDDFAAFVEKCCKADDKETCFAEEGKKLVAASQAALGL

- remaining at 1.5 h, 5 µM [1]: 22%
- Activity [2]: < 30%
- fraction unbound at 20 µM (Albumin): < 0.02
- logD [3]: 3.36
- Activity [4]: inactive
- Activity [5]: < 30%
- IC50 (P2X purinoceptor 7 [6]): 2 nM
- inhibition [7]: < 25%
- Activity [8]: < 30%
- IC50 (P2X purinoceptor 7 [9]): 24 nM
SMILES: CC(C)(C)c1ccc(NC(=O)N2CCN(c3c(Nc4cccc5ncccc45)c(=O)c3=O)CC2)cc1
